Data on 13 compounds can be found in ChEMBL document CHEMBL1154293, “Sesquiterpenoids and benzofuranoids from the marine-derived fungus Aspergillus ustus 094102” (J Nat Prod, 2009).

Assay [1] deals with A549. The experiment in a line: Cytotoxicity against human A549 cells after 24 hrs by SRB assay. Format: functional, cell-based. The settings on record: A549, 24 h. (The SRB assay estimates cell density from bound dye.)
Another assay relates to HL-60. The experiment in a line: Cytotoxicity against human HL60 cells after 72 hrs by MTT assay. Format: functional, cell-based. As to conditions: HL-60, 72 h. In outline: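 HL-60 human tumor cells were plated 24 h ahead, then given various compound concentrations continuously for 72 h. Proliferation inhibition was measured by MTT tetrazolium reduction, and IC50 was derived from the inhibition rates. Etoposide (VP-16) was the positive control.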
On the technique in general: Formazan colour is commonly taken as a measure of viable cells.

Assay [2] relates to A549. The experiment in a line: Cytotoxicity against human A549 cells after 72 hrs by SRB assay. The settings on record: A549, 72 h.

Consider `CC(C)(O)C1Cc2ccc(/C=C\CO)c(CO)c2O1` (stereo unspecified), for which the IC50 in the assay with A549 [1] and in the assay with HL-60 was greater than 100 µM in each case.
Turning to `CC(O)C/C=C/C=C/C(=O)O[C@@H]1C=C2COC(=O)[C@]2(O)[C@@]2(C)CCCC(C)(C)[C@H]12` (stereo partly specified) [USTUSOLATE C], the IC50 (commonly the concentration at which inhibition is half-maximal) in the assay on A549 [2] is 10.5 µM; in the assay on HL-60, greater than 100 µM.
As for `COC(/C=C/C=C/C(=O)O[C@@H]1C=C2COC(=O)[C@]2(O)[C@@]2(C)CCCC(C)(C)[C@H]12)OC` [USTUSOLATE D], the IC50 in the assay on A549 [2] and with HL-60 was greater than 100 µM throughout.
As for `CC1=CC(=O)[C@H]2C(C)(C)C[C@@H](O)C[C@]2(C)[C@@]1(O)CO` [USTUSOL B], the IC50 in the assay on A549 [2] and with HL-60 was greater than 100 µM in each case.
For `CO[C@H]1O[C@H](C)Cc2ccc3c(c21)OC(=C(C)C)C3=O` [USTUSORANE C], the 50% inhibitory concentration (IC50) with A549 [2] and in the assay with HL-60 was greater than 100 µM each time.
Take `CC(O)C/C=C/C=C/C=C/C(=O)OC1C=C2COC(=O)[C@]2(O)[C@@]2(C)CCCC(C)(C)[C@H]12` (stereo partly specified) [USTUSOLATE B]: the IC50 in the assay with A549 [2] and with HL-60 was greater than 100 µM throughout.
In the case of `CC1=CC(=O)[C@H]2C(C)(C)[C@@H](O)CC[C@]2(C)[C@@]1(O)CO` [USTUSOL A], the IC50 with A549 [2] and in the assay with HL-60 was greater than 100 µM in each case.
With `CC1=Cc2ccc3c(c2CO1)OC(=C(C)C)C3=O` [USTUSORANE B], the IC50 in the assay with A549 [2] and in the assay with HL-60 was greater than 100 µM throughout.
`CC1(C)CCC[C@@]2(C)[C@H]1[C@H](OC(=O)/C=C/C=C/C=O)C=C1COC(=O)[C@@]12O` [USTUSOLATE E]: the results for the half-maximal inhibitory concentration (IC50) in the assay on A549 [2] and in the assay on HL-60 were greater than 100 µM and 9 µM, respectively.
On to `CO[C@H]1O[C@H](C)Cc2ccc3c(c21)OC(C(C)C)C3=O` (stereo partly specified) [USTUSORANE D], for which the IC50 in the assay with A549 [2] and in the assay on HL-60 was greater than 100 µM throughout.
For the compound `CO[C@@H]1C=C(CO)[C@](O)(CO)[C@@]2(C)CCCC(C)(C)[C@H]12` [USTUSOL C], the IC50 with A549 [2] and in the assay with HL-60 was greater than 100 µM each time.
As to `CC(C)=C1Oc2c(ccc(CC(C)O)c2CO)C1=O` (stereo unspecified) [USTUSORANE A], the IC50 in the assay on A549 [2] and in the assay on HL-60 was greater than 100 µM in each case.
For `CC(O)Cc1ccc2c(c1CO)OC(C(C)(C)O)C2` (stereo unspecified) [USTUSORANE E], the results for the 50% inhibitory concentration (IC50) in the assay with A549 [2] and with HL-60 were greater than 100 µM and 0.13 µM, respectively.
